Values after ≈ are worked out from the molar mass of the structure shown.
Key:
[1] = Half life period as average of four rats at each dose of 5 mg/kg intravenous and 16 mg/kg peroral administration; assay type: ADME, organism-based; conditions: rat, in vivo
How it was run: (§1)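 Rats (n=4 per route, averaged) dosed 5 mpk iv as a DMSO solution and 16 mpk po as a suspension in 0.5% methocel.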

[2] = CL (clearance) of compound was determined after intravenous administration in average of two dogs at a dose of 1 mg/kg; assay type: ADME, organism-based, Canis lupus familiaris; set-up: dose 1 mg/kg, route intravenous; conditions: dog, in vivo
How it was run: (§2)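 Dogs (n=2, averaged) received 1 mpk iv as a solution in DMSO.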

[3] = Partition coefficient (logP); assay type: physicochemical; conditions: octanol/water
How it was run: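 Shake-flask partition: a methanolic sample aliquot added to equal volumes of 1-octanol and pH 7.4 buffer, equilibrated 8 h, then compound concentration measured in each phase.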

[4] = tested on: HUVEC; assay: Inhibition of HUVEC cell proliferation; conditions: Homo sapiens
[5] = species on record: Homo sapiens; assay: Compound tested for ability to bind to human plasma protein; assay type: cell-free
How it was run: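 Human plasma binding: buffer solutions of test compound equilibrated with human plasma, free and bound drug separated by ultrafiltration, free compound concentration measured by HPLC; reported as percent bound.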

[6] = Oral bioavailability (F%) of compound was determined as average of four rats at each dose of 5 mg/kg intravenous and 16 mg/kg peroral administration; assay type: ADME, organism-based; conditions: rat, in vivo; how it was run: as §1
[7] = Volume distribution (Vdss) of compound was determined after intravenous administration in average of two dogs at a dose of 1 mg/kg; assay type: ADME, organism-based, Canis lupus familiaris; set-up: dose 1 mg/kg, route intravenous; conditions: dog, in vivo, read-out: Vdss; how it was run: as §2
[8] = Half life period (t1/2) of compound was determined after intravenous administration in average of two dogs at a dose of 1 mg/kg; assay type: ADME, organism-based, Canis lupus familiaris; set-up: dose 1 mg/kg, route intravenous; conditions: dog, in vivo; how it was run: as §2
[9] = Solubility at pH 5.2; assay type: physicochemical; conditions: buffer
How it was run: (§3)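 Saturated compound solution in pH-adjusted buffer is filtered. Concentration comes from the HPLC peak area compared against standard methanolic solutions.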

[10] = CL (clearance) of compound was determined as average of four rats at each dose of 5 mg/kg intravenous and 16 mg/kg peroral administration; assay type: ADME, organism-based; conditions: rat, in vivo; how it was run: as §1
[11] = Solubility at pH 7.4; assay type: physicochemical; conditions: buffer; how it was run: as §3
[12] = Volume distribution of compound was determined as average of four rats at each dose of 5 mg/kg intravenous and 16 mg/kg peroral administration; assay type: ADME, organism-based; conditions: rat, in vivo, read-out: Vdss; how it was run: as §1
[13] = Solubility atpH 5.2; assay type: physicochemical; conditions: pH 5.2; how it was run: as §3
[14] = Oral bioavailability (F%) of compound was determined as average of four rats at each dose of 5 mg/kg intravenous and 20 mg/kg peroral administration; assay type: ADME, organism-based; conditions: rat, in vivo
How it was run: (§4)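 Rats, four per route and values averaged; 5 mpk iv given as a solution in DMSO, 20 mpk po as a suspension in 0.5% methocel.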

[15] = Volume distribution of compound was determined as average of four rats at each dose of 5 mg/kg intravenous and 20 mg/kg peroral administration; assay type: ADME, organism-based; conditions: rat, in vivo, read-out: Vdss; how it was run: as §4
[16] = Half life period as average of four rats at each dose of 5 mg/kg intravenous and 20 mg/kg peroral administration; assay type: ADME, organism-based; conditions: rat, in vivo; how it was run: as §4
[17] = CL (clearance) of compound was determined as average of four rats at each dose of 5 mg/kg intravenous and 20 mg/kg peroral administration; assay type: ADME, organism-based; conditions: rat, in vivo; how it was run: as §4

Row | Structure (SMILES) | logP [3] | IC50 [4] [nM] | Binding [5] [%] | solubility [11] [µg/mL] | other results
1 | c1ccc(-n2cnc3cc(-c4ccc(OCCN5CCCCC5)cc4)ccc32)cc1 | 4.29 | 87 | 99.4 | < 0.01 | half-life [1]: 6.1 h; clearance [2]: 4.6 mL/min/kg; bioavailability [6]: 76%; Vd [7]: 3.1 L/kg; half-life [8]: 5.2 h; solubility [9]: 120 µg/mL (≈ 0.302 mM); clearance [10]: 14.4 mL/min/kg; Vd [12]: 1.9 L/kg
2 | O=c1cc(-c2ccc3c(c2)ncn3-c2ccccc2)ccn1CCCN1CCCCC1 | 2.25 | 37 | 80.7 | 8400 (≈ 20.4 mM) | solubility [13]: 33900 µg/mL (≈ 82.2 mM); bioavailability [14]: 73%; clearance [2]: 8.9 mL/min/kg; Vd [15]: 3.9 L/kg; half-life [16]: 2.9 h; clearance [17]: 17.3 mL/min/kg; Vd [7]: 7.9 L/kg; half-life [8]: 10.4 h
3 | c1ccc(-n2cnc3cc(-c4ccc(OCCN5CCCCC5)cc4)cnc32)cc1 | 3.55 | 48 | 97.4 | 21 (≈ 0.0527 mM) | solubility [9]: 6460 µg/mL (≈ 16.2 mM)
4 | c1ccc(-n2cnc3cc(-c4ccc(NCCN5CCOCC5)nc4)ccc32)cc1 |  | 213 |  |  | 
5 | O=c1ccc(-c2ccc3c(c2)ncn3-c2ccccc2)cn1CCN1CCCCC1 |  |  | 85 | > 1000 | 
6 | O=c1ccc(-c2ccc3c(c2)ncn3-c2ccccc2)cn1CCCN1CCCCC1 |  | 152 |  |  | 
7 | O=c1nc(-c2ccc3c(c2)ncn3-c2ccccc2)ccn1CCCN1CCCCC1 |  | 164 |  |  | 
8 | c1ccc(-n2cnc3cc(-c4ccc(OCCN5CCCCC5)nc4)ccc32)cc1 |  | 122 |  |  | 
9 | COc1ccc(-c2ccc3c(c2)ncn3-c2ccccc2)cc1 |  | > 1000 |  |  | 

Source: ChEMBL document CHEMBL1144948, “Design and synthesis of 1,5-diarylbenzimidazoles as inhibitors of the VEGF-receptor KDR” (Bioorg Med Chem Lett, 2003)
